The target in one series is JAK2 (Homo sapiens, UniProt O60674). As to the kind of experiment: Inhibition of catalytic recombinant human GST-tagged JAK2 expressed in baculovirus at 1 uM. Put shortly: (§1)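 Kinase panel of 386 kinases, each screened at a single concentration of 1 μM.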
The target of series [1] is T1, Tyrosine-protein kinase JAK3 (Homo sapiens) (UniProt P52333).
T1 sequence (whole entry): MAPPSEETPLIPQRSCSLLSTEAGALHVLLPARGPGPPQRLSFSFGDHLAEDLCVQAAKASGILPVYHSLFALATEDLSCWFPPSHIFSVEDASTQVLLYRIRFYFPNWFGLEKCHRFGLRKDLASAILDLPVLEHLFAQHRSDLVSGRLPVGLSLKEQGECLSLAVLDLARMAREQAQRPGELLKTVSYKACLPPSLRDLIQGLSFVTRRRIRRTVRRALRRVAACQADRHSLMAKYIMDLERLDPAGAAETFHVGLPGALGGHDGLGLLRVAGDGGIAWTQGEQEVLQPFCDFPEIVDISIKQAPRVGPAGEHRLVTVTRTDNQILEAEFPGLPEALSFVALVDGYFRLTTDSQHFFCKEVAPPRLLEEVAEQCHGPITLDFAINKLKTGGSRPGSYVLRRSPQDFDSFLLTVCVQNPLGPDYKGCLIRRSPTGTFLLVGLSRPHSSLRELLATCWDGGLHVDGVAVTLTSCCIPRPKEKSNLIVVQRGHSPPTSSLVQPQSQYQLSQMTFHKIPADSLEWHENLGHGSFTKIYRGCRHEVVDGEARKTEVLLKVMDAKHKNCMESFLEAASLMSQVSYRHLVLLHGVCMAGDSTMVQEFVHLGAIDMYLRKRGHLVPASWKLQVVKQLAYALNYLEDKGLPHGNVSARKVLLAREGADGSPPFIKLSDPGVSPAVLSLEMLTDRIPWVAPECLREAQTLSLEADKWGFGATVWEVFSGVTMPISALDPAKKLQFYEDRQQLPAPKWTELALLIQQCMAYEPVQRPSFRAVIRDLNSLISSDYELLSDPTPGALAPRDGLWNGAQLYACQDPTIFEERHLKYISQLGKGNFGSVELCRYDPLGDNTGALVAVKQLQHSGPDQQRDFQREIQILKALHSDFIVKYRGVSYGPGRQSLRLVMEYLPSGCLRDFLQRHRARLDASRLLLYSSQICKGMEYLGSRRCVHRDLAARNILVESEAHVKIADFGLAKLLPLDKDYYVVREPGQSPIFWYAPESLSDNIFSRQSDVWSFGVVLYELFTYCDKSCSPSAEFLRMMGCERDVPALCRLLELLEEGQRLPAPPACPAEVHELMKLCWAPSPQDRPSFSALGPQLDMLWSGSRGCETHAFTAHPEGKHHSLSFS
Description: Inhibition of recombinant human GST-tagged JAK3 (781 to 1124 residues) expressed in baculovirus at 1 uM. Put shortly: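 Single-concentration screen at 1 μM across a panel of 386 kinases to profile broad kinase selectivity.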

Series [2] concerns the target T2, Serine/threonine-protein kinase D1 (Homo sapiens) (UniProt Q15139).
T2 sequence (whole entry): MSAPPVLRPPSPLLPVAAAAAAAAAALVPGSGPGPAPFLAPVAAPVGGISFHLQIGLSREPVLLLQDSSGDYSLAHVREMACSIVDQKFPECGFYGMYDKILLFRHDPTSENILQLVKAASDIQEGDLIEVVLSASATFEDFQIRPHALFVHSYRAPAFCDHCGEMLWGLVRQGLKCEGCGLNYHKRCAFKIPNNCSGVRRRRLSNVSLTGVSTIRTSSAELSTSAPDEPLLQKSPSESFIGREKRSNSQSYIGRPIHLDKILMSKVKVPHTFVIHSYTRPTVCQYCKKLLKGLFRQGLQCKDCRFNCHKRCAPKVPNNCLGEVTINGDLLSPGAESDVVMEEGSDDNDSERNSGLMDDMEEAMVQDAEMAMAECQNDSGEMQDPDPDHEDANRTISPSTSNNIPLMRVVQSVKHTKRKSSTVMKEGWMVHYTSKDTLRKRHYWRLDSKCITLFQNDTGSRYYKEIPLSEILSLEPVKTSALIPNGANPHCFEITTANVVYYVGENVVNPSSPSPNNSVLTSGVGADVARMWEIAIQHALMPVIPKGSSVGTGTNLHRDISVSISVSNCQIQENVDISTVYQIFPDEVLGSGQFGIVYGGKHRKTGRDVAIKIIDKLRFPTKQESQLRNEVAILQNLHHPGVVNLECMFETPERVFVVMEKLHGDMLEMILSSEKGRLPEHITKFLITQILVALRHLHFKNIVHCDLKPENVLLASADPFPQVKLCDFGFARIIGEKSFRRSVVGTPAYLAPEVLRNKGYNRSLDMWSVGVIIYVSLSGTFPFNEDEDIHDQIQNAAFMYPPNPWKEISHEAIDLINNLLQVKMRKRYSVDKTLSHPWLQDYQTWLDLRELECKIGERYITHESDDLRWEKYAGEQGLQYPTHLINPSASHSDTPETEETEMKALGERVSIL
Description: Inhibition of recombinant human full length GST-tagged PRKD1 expressed in baculovirus at 1 uM. In a few lines:
as §1

Series [3] deals with Leucine-rich repeat serine/threonine-protein kinase 2 (Homo sapiens) (UniProt Q5S007). Description: Inhibition of recombinant human full length GST-tagged catalytic LRRK2 expressed in baculovirus at 1 uM. In a few lines: as §1
Series [4] is described as follows: AUC in CD1 mouse at 50 mg/kg, po administered via gavage by LC/MS/MS analysis. In kind it is ADME, organism-based. The note with it: in vivo. In a few lines: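 Mouse pharmacokinetics after oral dosing at 10 or 50 mg/kg. The 10 mg/kg dose was given in 10% HPbCD + 5% dextrose in WFI at pH 4. The 50 mg/kg dose was given in 5% SBECD in WFI at pH 2. Plasma exposure (AUC), half-life and oral bioavailability were derived.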

In another series the test system is Mus musculus. As to the kind of experiment: In vivo inhibition of JAK1 in tumors of human NCI-H1975 cells xenografted in NCr nude mouse assessed as decrease in STAT3 phosphorylation at 50 mg/kg, po after 2 hrs by ELISA. In kind it is functional, organism-based. Put shortly:
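NCI-H1975 xenograft-bearing mice received single oral gavage doses of 1, 3, 10, 30, 50 or 100 mg/kg. Animals were sacrificed at 2 h, with an extra 6 h group at 50 mg/kg. Tumour pSTAT3 was measured as % inhibition, and plasma drug concentration was measured in parallel. Significance was tested by Student's t-test versus vehicle control.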

Series [5] is described as follows: Protein binding in CD1 mouse plasma assessed as unbound fraction. In kind it is ADME, cell-free.

The record followed here is ChEMBL document CHEMBL4138312 (J Med Chem, 2018).

As a reminder, the inhibition is the relative decrease from the control value, in per cent. The term AUC denotes the area under the concentration-time curve, a measure of exposure. A high value points to high exposure. What is called fraction unbound is the share of the substance not bound to proteins or other matrix.

Structures are written as SMILES.

Sequence of JAK2 (O60674 whole entry): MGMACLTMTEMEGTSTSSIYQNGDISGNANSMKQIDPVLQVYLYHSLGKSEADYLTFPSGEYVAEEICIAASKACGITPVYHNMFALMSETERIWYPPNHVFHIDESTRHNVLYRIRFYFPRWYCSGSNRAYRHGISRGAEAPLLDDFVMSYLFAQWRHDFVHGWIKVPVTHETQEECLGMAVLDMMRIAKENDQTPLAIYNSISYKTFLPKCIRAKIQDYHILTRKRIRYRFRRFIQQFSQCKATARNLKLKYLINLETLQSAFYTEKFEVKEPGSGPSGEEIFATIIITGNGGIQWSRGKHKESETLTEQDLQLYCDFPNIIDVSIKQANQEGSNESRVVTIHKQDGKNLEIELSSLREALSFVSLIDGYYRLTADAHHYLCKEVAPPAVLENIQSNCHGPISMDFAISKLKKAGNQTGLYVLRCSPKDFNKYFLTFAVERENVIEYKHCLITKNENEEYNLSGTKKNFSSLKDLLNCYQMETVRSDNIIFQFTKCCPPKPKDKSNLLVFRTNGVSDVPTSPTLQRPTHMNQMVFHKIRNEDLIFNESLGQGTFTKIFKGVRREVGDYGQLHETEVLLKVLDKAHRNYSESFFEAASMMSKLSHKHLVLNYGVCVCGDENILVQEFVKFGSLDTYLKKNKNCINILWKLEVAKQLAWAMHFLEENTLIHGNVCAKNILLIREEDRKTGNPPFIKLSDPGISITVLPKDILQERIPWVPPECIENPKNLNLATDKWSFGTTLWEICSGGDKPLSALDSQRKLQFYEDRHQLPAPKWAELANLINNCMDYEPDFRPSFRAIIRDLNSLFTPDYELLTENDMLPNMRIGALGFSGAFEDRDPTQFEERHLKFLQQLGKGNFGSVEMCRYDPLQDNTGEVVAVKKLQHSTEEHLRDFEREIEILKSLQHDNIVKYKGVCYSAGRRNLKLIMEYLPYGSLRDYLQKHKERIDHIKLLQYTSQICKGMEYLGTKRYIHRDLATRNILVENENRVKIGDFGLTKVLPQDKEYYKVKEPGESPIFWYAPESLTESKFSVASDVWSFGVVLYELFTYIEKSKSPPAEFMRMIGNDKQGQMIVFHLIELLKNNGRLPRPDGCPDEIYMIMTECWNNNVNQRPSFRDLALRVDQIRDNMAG
Sequence of Leucine-rich repeat serine/threonine-protein kinase 2 (Homo sapiens) (Q5S007 whole entry): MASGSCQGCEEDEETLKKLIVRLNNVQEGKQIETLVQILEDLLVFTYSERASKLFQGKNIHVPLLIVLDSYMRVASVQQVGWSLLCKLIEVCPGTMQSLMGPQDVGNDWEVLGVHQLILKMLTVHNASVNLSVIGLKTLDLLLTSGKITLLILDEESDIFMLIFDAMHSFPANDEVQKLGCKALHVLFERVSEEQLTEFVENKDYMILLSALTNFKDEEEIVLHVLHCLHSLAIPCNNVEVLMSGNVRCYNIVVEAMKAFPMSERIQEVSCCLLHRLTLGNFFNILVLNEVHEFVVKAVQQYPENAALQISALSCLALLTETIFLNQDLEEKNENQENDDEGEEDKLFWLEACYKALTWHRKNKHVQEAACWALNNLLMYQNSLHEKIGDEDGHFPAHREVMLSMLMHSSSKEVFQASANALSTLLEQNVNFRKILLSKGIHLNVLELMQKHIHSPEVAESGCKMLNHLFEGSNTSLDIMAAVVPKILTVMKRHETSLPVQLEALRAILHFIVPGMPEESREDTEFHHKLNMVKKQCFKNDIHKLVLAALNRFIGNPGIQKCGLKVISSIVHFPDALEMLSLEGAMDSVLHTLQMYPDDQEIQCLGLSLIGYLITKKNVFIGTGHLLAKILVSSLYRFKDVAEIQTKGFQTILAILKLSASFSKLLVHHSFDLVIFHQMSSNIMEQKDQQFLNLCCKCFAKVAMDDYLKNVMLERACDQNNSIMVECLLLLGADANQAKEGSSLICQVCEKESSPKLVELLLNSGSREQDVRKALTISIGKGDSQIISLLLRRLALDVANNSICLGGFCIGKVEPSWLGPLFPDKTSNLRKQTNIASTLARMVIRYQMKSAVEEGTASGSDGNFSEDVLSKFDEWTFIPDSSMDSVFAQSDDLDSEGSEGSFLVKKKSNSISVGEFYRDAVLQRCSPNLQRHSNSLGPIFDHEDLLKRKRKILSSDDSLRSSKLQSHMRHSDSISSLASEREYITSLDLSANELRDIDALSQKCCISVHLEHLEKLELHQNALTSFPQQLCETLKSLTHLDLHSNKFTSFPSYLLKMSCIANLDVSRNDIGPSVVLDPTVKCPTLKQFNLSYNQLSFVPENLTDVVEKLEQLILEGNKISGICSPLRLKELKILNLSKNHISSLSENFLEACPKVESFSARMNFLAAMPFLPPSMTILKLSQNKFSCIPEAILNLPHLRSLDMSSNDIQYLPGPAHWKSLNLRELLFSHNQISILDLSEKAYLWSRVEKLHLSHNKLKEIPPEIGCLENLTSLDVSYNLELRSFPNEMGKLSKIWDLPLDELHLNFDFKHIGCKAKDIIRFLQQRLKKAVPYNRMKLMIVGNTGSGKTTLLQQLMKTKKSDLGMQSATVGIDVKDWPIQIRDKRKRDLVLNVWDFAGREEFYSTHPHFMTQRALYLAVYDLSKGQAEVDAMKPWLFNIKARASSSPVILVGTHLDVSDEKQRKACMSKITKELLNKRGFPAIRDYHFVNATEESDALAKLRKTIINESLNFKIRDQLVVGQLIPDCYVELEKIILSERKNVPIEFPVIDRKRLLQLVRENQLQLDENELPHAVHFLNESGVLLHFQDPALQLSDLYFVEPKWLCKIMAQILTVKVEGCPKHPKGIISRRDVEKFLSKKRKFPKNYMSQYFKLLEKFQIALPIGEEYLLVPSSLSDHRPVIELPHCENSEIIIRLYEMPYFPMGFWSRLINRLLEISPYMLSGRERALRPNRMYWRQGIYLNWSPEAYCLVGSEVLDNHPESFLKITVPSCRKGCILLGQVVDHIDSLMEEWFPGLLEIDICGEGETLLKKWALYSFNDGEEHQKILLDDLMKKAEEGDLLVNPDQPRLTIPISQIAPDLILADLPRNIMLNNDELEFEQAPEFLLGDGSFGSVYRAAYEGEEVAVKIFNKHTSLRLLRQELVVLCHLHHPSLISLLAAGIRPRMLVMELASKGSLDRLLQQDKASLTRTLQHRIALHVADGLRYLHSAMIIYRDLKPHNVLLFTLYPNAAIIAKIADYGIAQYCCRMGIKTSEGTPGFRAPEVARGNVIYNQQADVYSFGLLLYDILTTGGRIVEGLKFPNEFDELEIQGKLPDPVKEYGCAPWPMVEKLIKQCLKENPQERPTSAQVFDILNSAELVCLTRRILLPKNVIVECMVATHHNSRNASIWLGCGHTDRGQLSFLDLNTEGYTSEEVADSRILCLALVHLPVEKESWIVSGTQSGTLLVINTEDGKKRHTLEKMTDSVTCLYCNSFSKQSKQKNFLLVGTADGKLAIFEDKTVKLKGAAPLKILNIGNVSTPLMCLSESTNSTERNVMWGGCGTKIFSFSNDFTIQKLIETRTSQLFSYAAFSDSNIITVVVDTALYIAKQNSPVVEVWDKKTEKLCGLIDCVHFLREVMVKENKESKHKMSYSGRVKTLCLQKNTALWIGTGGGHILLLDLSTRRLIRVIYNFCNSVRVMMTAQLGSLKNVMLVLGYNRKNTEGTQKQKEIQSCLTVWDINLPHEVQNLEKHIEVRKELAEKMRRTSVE

In the case of `CC[C@@H](C)Nc1nc(Nc2cc(N3C[C@@H]4C[C@H]3CN4C)cnc2F)ncc1C`, the inhibition at 1 µM on JAK2 is 31%. In addition, the inhibition in series [1] is 46%; in series [2] it was 73%; in series [3] it was 71%; with Mus musculus, “Dose-dependent effect”. This compound came in with an area under the curve (AUC) in series [4] of 18.9 µM·h. Further, in series [5], the unbound share (fraction unbound) came out at 0.15.
